Screening data deposited in PubChem BioAssay by several laboratories.
AI-2 QS modul – modulators of Vibrio harveyi AI-2 quorum sensing system. 0.4% of 300,000 active. activity change, % at 7.5 µM. Vibrio harveyi JMH597 AI-2 luminescence/OD600 ratio, 9 h; hits give low values; strain lacks LuxN and CqsS sensors; 0 = neutral-control median; in the data active = activity change below about -75%, passing the limit was not always enough;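 note: luminescence divided by OD600 gain over 9 h not by final OD600 alone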
HIF activator – HIF pathway transcriptional activation | U2OS HRE-luciferase reporter, luminescence; normalized: DMSO 0%, desferrioxamine 100% | activation, % at 7.5 µM (by protocol) | 0.32% of 300,000 active | AID 1910;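 active = mean activation of at least 10% of the iron chelator positive control signal, with at least half of replicates also reaching 10%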
Yeast superoxide – lowers age-related superoxide in aged yeast cells. superoxide response (% of plate mean), % at 10 µM. 0.18% of 330,000 active. S. cerevisiae aged cells, superoxide DHE fluorescence; hits give low values. AID 2690;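 active = superoxide response under a set limit, about three screen SD below normal, cut at about 65% in these data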;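 note: yeast aged for seven days with compound at 30 °C before DHE staining; 100% = average MFI of all compound-treated wells on the plate with controls excluded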
CendR NRP1 mod – NRP-1/CendR interaction modulation; O14786; FAM-RPARPAR peptide binding to NRP-1, fluorescence polarization; inhibition, % at 25 µM; 0.85% of 360,000 active; AID 602438;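 active = inhibition or corrected inhibition above about 18%, plus a signal ratio from 0.5 to 1.5, limit read from the data, passing the limit was not always enough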
Target sequence (O14786 whole entry, looked up): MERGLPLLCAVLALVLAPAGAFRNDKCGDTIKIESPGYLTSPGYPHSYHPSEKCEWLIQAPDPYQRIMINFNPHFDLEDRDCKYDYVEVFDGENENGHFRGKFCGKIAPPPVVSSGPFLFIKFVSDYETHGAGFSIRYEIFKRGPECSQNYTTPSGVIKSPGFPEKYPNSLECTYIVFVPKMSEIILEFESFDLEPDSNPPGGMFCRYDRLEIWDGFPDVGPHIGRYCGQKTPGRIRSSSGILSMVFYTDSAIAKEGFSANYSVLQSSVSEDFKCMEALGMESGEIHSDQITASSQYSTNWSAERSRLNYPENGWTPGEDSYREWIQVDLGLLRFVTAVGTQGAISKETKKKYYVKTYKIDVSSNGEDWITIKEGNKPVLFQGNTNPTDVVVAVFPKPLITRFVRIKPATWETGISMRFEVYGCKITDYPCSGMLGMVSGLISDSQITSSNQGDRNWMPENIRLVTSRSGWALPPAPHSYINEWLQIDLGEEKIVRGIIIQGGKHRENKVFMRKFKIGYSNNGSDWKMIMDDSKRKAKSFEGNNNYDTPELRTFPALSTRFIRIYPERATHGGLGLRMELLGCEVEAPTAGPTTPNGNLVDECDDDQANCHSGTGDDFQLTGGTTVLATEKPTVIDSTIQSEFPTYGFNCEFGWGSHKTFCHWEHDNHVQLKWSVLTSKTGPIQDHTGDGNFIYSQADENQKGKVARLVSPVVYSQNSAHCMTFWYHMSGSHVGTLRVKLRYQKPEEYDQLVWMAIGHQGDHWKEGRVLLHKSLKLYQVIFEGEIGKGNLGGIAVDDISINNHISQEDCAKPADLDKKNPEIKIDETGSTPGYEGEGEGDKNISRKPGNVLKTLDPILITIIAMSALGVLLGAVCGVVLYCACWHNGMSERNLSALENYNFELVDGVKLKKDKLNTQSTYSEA
V-ATPase pHluor – yeast V-ATPase proton transport regulation by pHLuorin | S. cerevisiae, pHLuorin cytosolic pH fluorescence | response, % at 10 µM | 0.37% of 350,000 active | AID 504577; in the data active = response mostly above about 7.3%, no sharp cut-off; inactive = mostly below about 5.4%; note: actives read high
T cruzi inh – T. cruzi replication inhibition; T. cruzi beta-gal in NIH3T3, luminescence, 90 h; inhibition, % (no concentration beside the values); 1.4% of 300,000 active; AID 1885;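 active = mean inhibition across valid replicates above about 55%, limit read from the data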;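 note: signal also drops with host cell toxicity which is not excluded here; 0% = plate median of DMSO wells and 100% = zero luminescence signal; higher percent means less beta-gal luminescence so fewer parasites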
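Read-out: Parasite load inhibition, % | Test system: Mouse NIH/3T3 fibroblasts infected with β-gal-expressing T. cruzi Tulahuen C4 | Amount: 5,000 cells/well | Medium: DMEM, 2% fetal bovine serum | Signal: GalScreen β-gal luminescence, detergent lysis, 60 min | Timing: 3 h attach, ≥90 h co-culture | Also added: Tulahuen C4 trypomastigotes, 5000/well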
An asterisk follows results filed as active; u = inconclusive; x = no result given. Only some compounds are listed: those with a hit (about 3% of all), similar ones and a draw of the others.

SMILES	AI-2 QS modul	HIF activator	Yeast superoxide	CendR NRP1 mod	V-ATPase pHluor	T cruzi inh
Cc1ccc(S(=O)(=O)c2nnn3c2nc(N2CCCCC2)c2ccccc23)cc1	-3	1	105	3	-2	61*
CC(C)(C)NC(=O)C1c2ccccc2OCC(=O)N1Cc1ccco1 (stereo unspecified)	x	x	x	5	x	x
O=C(c1cc2cc([N+](=O)[O-])ccc2oc1=O)N1CCN(C2CCCCC2)CC1	27	0	107	-7	-2	-4
O=C(Nc1nc2ccccc2[nH]1)c1ccc(Cl)c(S(=O)(=O)N2CCCC2)c1	25	1	105	34*	2	3
COc1ccc(/C(N)=N/OC(=O)c2cccs2)cc1	11	-1	101	-1	1	3
COc1ccc(NC(=S)NCc2cccnc2)cc1OC	14	-1	98	18	2	6
O=C(NCCc1ccccc1)C1CCN(S(=O)(=O)N2CCCCC2)CC1	15	-1	92	6	2	-19
COc1ccc(CCNC(=O)c2cc(-c3ccco3)on2)cc1OC	12	17*	111	-1	-2	-16
Cc1c(Cl)cccc1Nc1nc(NCCO)c2ccccc2n1	0	2	100	6	7	56*
COc1ccc(OCC(=O)N2CCN(c3nnc(-c4ccccc4)c4ccccc34)CC2)cc1	15	0	108	2	0	36
CCCCC1(C)OC(=O)C(=Cc2ccc(-c3ccc(Cl)c(C(=O)O)c3)o2)C(=O)O1 (stereo unspecified)	30	0	63*	-104	16	3
CCC(=O)NC1=C(C#N)C2(CCCC2)Cc2ccccc21	14	0	103	1	10	-14
Cc1ccc2nc(-c3ccc(O)c(O)c3)cn2c1	10	29*	95	-5	-1	-43
O=C(C1=C[C@@H](C2CCCCC2)C[C@@H](OCCCCO)O1)N1CCN(Cc2ccc3c(c2)OCO3)CC1	4	-2	104	-1	0	34
CCCCCc1ccc(-c2ccc(/C=C/C(=O)O)cc2)nc1	-89*	-5	84	-20	0	0
O=C(C1=C[C@@H](c2ccc(C(F)(F)F)cc2)C[C@@H](OCc2ccc(CO)cc2)O1)N1CCN(Cc2ccc3c(c2)OCO3)CC1	19	0	103	-10	-1	30
O=C(CCCC(=O)Nc1cccc(Br)c1)N/N=C/c1cc([N+](=O)[O-])ccc1O	-3	5	94	-17	4	1
COc1ccccc1CC(=O)NNC(=O)c1ccc(C(C)(C)C)cc1	28	0	78	13	2	-12
Cc1ccc(S(=O)(=O)Nc2ccccc2[N+](=O)[O-])cc1	x	x	x	-2	x	x
CC(C)CN1CCC(=O)N([C@H](CSc2ccc(Br)cc2)c2ccccc2)CC1	6	0	99	16	-2	-11
CCCSc1ccc(C(=O)Nc2ccc(Cl)cc2)cn1	21	4	96	28*	2	3
O=C(Cn1cnc2cc([N+](=O)[O-])ccc2c1=O)Nc1ccc2c(c1)OCO2	-7	0	105	17	-1	55*
O=S(=O)(N=C1C=CC(=NS(=O)(=O)c2ccccc2)c2ccccc21)c1ccccc1	x	x	x	-7	0	x
CC(=O)Nc1ccc(C(=O)CCl)cc1	x	x	121	-4	3	x
NC(=NC(=O)c1cccc(C(F)(F)F)c1)c1ccc(C(F)(F)F)cn1	14	0	105	4	-2	7
SMILES	AI-2 QS modul	HIF activator	Yeast superoxide	CendR NRP1 mod	V-ATPase pHluor	T cruzi inh
CSCC(C)N1CCC(n2nccc2NC(=O)CCOc2ccccc2)CC1 (stereo unspecified)	2	0	86	22*	1	28
COc1cccc(CNc2nc3cc(-c4ccc(OC)cc4C)sc3c(=O)n2C)c1	x	x	x	25*	x	x
Cc1ccc(SC[C@H](c2ccccc2)N2CCN(CC(C)C)CCC2=O)cc1	17	0	x	33*	2	-3
CC(Nc1nc(-c2ccncc2)nc2ccccc12)c1ccccc1 (stereo unspecified)	8	0	114	10	1	61*
CC(=O)NC(c1ccccc1)c1cc(Cl)c2cccnc2c1O (stereo unspecified)	28	4	90	-1	-3	u
O=C(CC12CC3CC(CC(C3)C1)C2)N/N=C/c1ccncc1	23	0	91	18*	1	-17
